Only some compounds are listed: those with a hit (about 1.5% of all), similar ones and a draw of the others.
Casp6 inh: blocks human caspase-6 cleavage activity. P55212. purified caspase-6, Z-VEID-R110 cleavage fluorescence. inhibition, % at 12.5 µM. actives 0.53% (n = 350,000);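 active = mean inhibition across replicates at least about 35%, with every replicate also reaching that limit, limit read from the data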;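 note: 0% = median of neutral control wells and 100% = no fluorescence left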
NS3 helicase inh: HCV NS3 helicase inhibition; NS3 helicase DNA unwinding, Cy5 molecular beacon fluorescence; inhibition, % at 10.9 µM; actives 0.56% (n = 290,000); AID 1800;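 active = inhibition above the mean of all tested compounds plus 3 SD, set per campaign, cut at about 35% in these data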;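 note: 0% = DMSO wells and 100% = thioflavine S control wells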
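Assay system – hepatitis C virus NS3 helicase domain fragment enzyme · Buffer or medium – MOPS pH 6.5, MgCl2, DTT, Tween20, BSA · Reagent – Cy5/quencher beacon DNA duplex and ATP to start · Compound – single 10.9 µM dose · Timing – 1 h at 25 °C · Technique – Cy5 beacon fluorescence read at start and 1 h · Measure – % inhibition of unwinding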
DNMT1 inh: blocks human DNA methyltransferase DNMT1; actives 0.83% (n = 360,000); DNMT1 molecular beacon, Hinp1I cleavage, fluorescence; AID 588458; P26358; inhibition (reported as % activation of signal), % at 10 µM
NSD2 HMT inh: blocks human histone methyltransferase NSD2. NSD2 peptide methylation, AlphaScreen, 120 min. actives 0.54% (n = 310,000). O96028. inhibition, % at 12.5 µM
Alpha artifact: AlphaScreen assay artifact in NSD2 counter-screen; shares compounds with NSD2 HMT inh; AlphaScreen artifact counterscreen, preloaded methylated H4 peptide; actives 9.4% (n = 1,500); AC35, µM (series often up to 10 µM), for inactives: top-dose activity change, negative = signal loss; call rule not given here
Starred values were filed as active, the others as inactive; / = no result given; + = active, no number. Cut-off read from the data, not from the text of the source, unless noted: active = inhibition above about 50%; inactive = the rest.

SMILES | Casp6 inh | NS3 helicase inh | DNMT1 inh | NSD2 HMT inh | Alpha artifact
CCOc1ccc(N2CC(C(=O)NCCc3c[nH]c4ccc(OC)cc34)CC2=O)cc1 (stereo not drawn) | 0 | 4 | -5 | 88* | -3%
CCC1CCc2sc(C(=O)OCC(=O)N(CCOC)c3c(N)n(Cc4ccccc4)c(=O)[nH]c3=O)cc2C1 (stereo not drawn) | -1 | / | -3 | 0 | /
CCOC(=O)C1=C(C)N=c2s/c(=C\c3ccc(O)c([N+](=O)[O-])c3)c(=O)n2C1c1ccccc1OC (stereo not drawn) | 3 | 34 | -26 | 72* | -6%
Cn1ncc(Cl)c1C(=O)Nc1cc(C(F)(F)F)ccc1F | / | 1 | 1 | 127* | 1%
Cc1ccc(C(=O)NC2(O)C(=O)c3ccccc3C2=O)cc1C | 22 | -1 | 24 | 110* | 3%
Oc1ccccc1/C=N/Nc1cc(N2CCCC2)nc(N2CCCC2)n1 | / | -15 | 58* | 54* | -14%
C[C@@H]1CN([C@@H](C)CO)C(=O)c2cc(C#CCN(C)C)cnc2O[C@H]1CN(C)C(=O)NC1CCCC1 | -13 | / | / | / | /
Nc1cccc2c1C(=O)N(Cc1cccc(Cl)c1)C2=O | 1 | -5 | 0 | 26 | /
C[C@H](CO)N1C[C@H](C)[C@H](CN(C)S(=O)(=O)c2cccc(F)c2)Oc2ncc(C#CC3CC3)cc2C1=O | 0 | / | / | / | /
COc1ccc(N2CCOCC2)c(NC(=O)c2ccc3c(c2)OCO3)c1 | -2 | -7 | -2 | 53* | -1%
CN(C[C@@H]1N[C@H](CO)[C@@H]1c1ccc(C2=CCCC2)cc1)S(C)(=O)=O | -3 | / | / | / | /
C[C@@H]1CN([C@@H](C)CO)C(=O)c2cccc(NC(=O)C3CC3)c2O[C@H]1CN(C)CC1CCCCC1 | 2 | / | / | / | /
CCC(C)NCCCOc1cc(Cl)ccc1Cl (stereo not drawn) | / | 5 | -2 | 52* | -1%
COc1cccc(C#Cc2ccc([C@H]3[C@@H](CO)N4C(=O)CN(C(C)=O)C[C@H]34)cc2)c1 | 2 | / | / | / | /
CCC1Cc2c(nc(N)c3c(N)nc(N4CCOCC4)c(C#N)c23)O1 (stereo not drawn) | 2 | -7 | -19 | 82* | -2%
O=C(OCC(=O)N1CCN(C(=O)c2ccco2)CC1)c1cc(-c2ccc(Cl)c(Cl)c2Cl)nc2ccccc12 | / | -7 | -13 | -5 | /
O=C(CN1CCOCC1)Nc1ccc(Oc2ccccc2)cc1 | / | 1 | -2 | 53* | 0%
CC1(C)NC(=O)N(CCCOc2ccccc2Br)C1=O | / | 0 | 6 | 70* | -2%
COc1cccc(C(=O)NC(=S)Nc2nnn(C)n2)c1 | / | 6 | 10 | -3 | /
OCCNC(=S)Nc1ccc2nsnc2c1 | 6 | 10 | -10 | 96* | -3%
CCOc1cc(/C=C2\SC(=S)N(C(C(=O)O)c3ccccc3)C2=O)ccc1O (stereo not drawn) | 14 | 32 | -4 | / | /
Oc1ccc(/C=N/Nc2cc(N3CCOCC3)nc(N3CCOCC3)n2)cc1O | 6 | 2 | -18 | 106* | -18%
O=C(NCC[C@@H]1CC[C@@H](NS(=O)(=O)c2ccccc2F)[C@@H](CO)O1)c1ccc(F)cc1 | 0 | / | / | / | /
COc1ccc(CCNCCC(c2ccccc2)c2ccccc2)cc1OC | -4 | / | -1 | 45 | /
CCCCN(CC)CCNC(=O)c1cc2c(-c3ccccc3F)nn(C)c2s1 | -2 | -77 | 0 | 86* | -4%
SMILES | Casp6 inh | NS3 helicase inh | DNMT1 inh | NSD2 HMT inh | Alpha artifact
CCN1CCN(c2ncnc3scc(-c4ccc(OC)cc4)c23)CC1 | -3 | -14 | -5 | 64* | -4%
Cc1ccc(S(=O)(=O)N(C)C[C@H]2OCCCC[C@H](C)Oc3ccc(NC(=O)Cc4ccccc4)cc3C(=O)N([C@@H](C)CO)C[C@H]2C)cc1 | -2 | / | / | / | /
CC(C)[n+]1ccn(C2=C([O-])c3ccccc3C(=O)/C2=N\S(=O)(=O)c2ccccc2)c1 | 35* | 4 | -9 | 96* | 4%
Oc1ccc(-c2cn3c(n2)SCC3)cc1O | / | 15 | 14 | 105* | 8.1µM*
O=C(NC1(O)C(=O)c2ccccc2C1=O)c1ccc(C(F)(F)F)cc1 | 26 | -1 | 61* | 108* | 0%
O=C(C[C@H]1CC[C@H]2[C@@H](COC[C@H](O)CN2Cc2cccc(-c3ccncc3)c2)O1)N1CCCCC1 | 0 | / | / | / | /
CC(=O)Nc1ccc(C(=O)OCC(=O)/C(C#N)=C(\C)N)cc1 | 2 | 9 | 2 | 74* | -4%
C[C@H]1CCCCO[C@H](CN(C)C(=O)NC2CCCCC2)[C@@H](C)CN([C@@H](C)CO)C(=O)c2cc(NC(=O)CCCN(C)C)ccc2O1 | 8 | / | / | / | /
CN(C)C(=O)c1ccc(-c2ccc([C@H]3[C@@H](CO)N4C(=O)CN(C(=O)C5CCCC5)C[C@H]34)cc2)cc1 | 6 | / | / | / | /
O=C(Nc1ccc2c(c1)[C@H]1C[C@@H](CC(=O)N3CCCCC3)O[C@H](CO)[C@H]1O2)NC1CCCCC1 | 0 | / | / | / | /
O=C1/C(=C/c2ccccc2)CN(C(=O)CCN2CCOCC2)C/C1=C\c1ccccc1 | 11 | / | 35 | 68* | 0%
C[C@@H]1CN([C@H](C)CO)C(=O)c2cc(C#C[C@@H](C)O)cnc2O[C@H]1CN(C)C(=O)CN1CCOCC1 | 2 | / | / | / | /
Cc1ccccc1NC(=S)Nc1cccc2cnccc12 | 17 | 9 | -15 | 104* | 6%
CN(C)CCC(=O)N1C/C(=C/c2ccccc2)C(=O)/C(=C\c2ccccc2)C1 | -8 | / | 21 | 50* | -7%
Oc1cccc(C=NCc2ccccc2)c1 | / | 3 | 3 | 159* | 9%
COc1ccc(S(=O)(=O)N2CCCCC2)cc1NC(=O)Cc1ccsc1 | -1 | / | 2 | 51* | -4%
CCOC(=O)NCCc1c(C)nc2c(c(C)nn2C(C)(C)C)c1C | / | -4 | 0 | 68* | -6%
O=C(O)COc1ccc(/C=N/NC(=O)c2ccc(-c3csc(Nc4ccc(Cl)cc4)n3)cc2)cc1 | 20 | 19 | -66 | 0 | /
Nn1c(SCC(=O)Nc2ccc3c(c2)OCCO3)nnc1-c1ccncc1 | -8 | -4 | -2 | 0 | /
COc1ccc(-c2nc3oc4cc(OC)ccc4c(=O)c3c(=O)n2Cc2ccco2)cc1 | / | 22 | 7 | 1 | /
O=C(CNC(=O)c1ccco1)NCC(=O)OCc1ccccc1Cl | 2 | 5 | 2 | 56* | -2%
CCN(CC)CCCN=Cc1c(-c2ccccc2)[nH]n(-c2nc3ccccc3s2)c1=O | -33 | 18 | 2 | 75* | -5%
CC(=O)C1=C(O)C(=O)N(CCc2c[nH]c3ccccc23)C1c1ccco1 (stereo not drawn) | / | 2 | 36 | 61* | 4%
CN(C)c1ccc(-c2c(-c3ccc4c(c3)OCO4)noc2-c2ccsc2)cn1 | / | -3 | -7 | / | /
COc1cc(CN2CCCCCC2)cc([N+](=O)[O-])c1O | 0 | -2 | 2 | 1 | /
SMILES | Casp6 inh | NS3 helicase inh | DNMT1 inh | NSD2 HMT inh | Alpha artifact
CNCCCC1Sc2ccccc2Oc2ccccc21 (stereo not drawn) | / | -31 | 1 | 72* | -8%
O=C(C[C@H]1CC[C@@H]2[C@H](COC[C@H](O)CN2S(=O)(=O)c2ccccc2)O1)NCCN1CCCC1 | -2 | / | / | / | /
COC(=O)C[C@H]1CC[C@@H]2[C@H](COc3ccc(NC(=O)Nc4cccc(C)c4)cc3C(=O)N2C)O1 | 1 | / | / | / | /
Cc1ccc(OCc2cnc(Cl)s2)c(C)c1 | 1 | 10 | 0 | 52* | 0%
CCOc1cc2c(cc1OCC)C(c1ccc(F)cc1)NCC2 (stereo not drawn) | 0 | / | 2 | 2 | /
CN(C)CCCNC(=O)C[C@H]1CC[C@@H]2[C@H](COc3ccc(NC(=O)c4cccc(F)c4)cc3C(=O)N2C)O1 | 1 | / | / | / | /

Screening data deposited in PubChem by several laboratories.
